Experimental data from PMC3822625 (Journal of Cellular and Molecular Medicine, 2010).
Values belong to the molecule of their own block, whether it stands above or below them.

How the values were obtained:
[1] = target: P-gp expressed in porcine capillaries (Sus scrofa, UniProt K7GMM7); experiment: NBD-CSA transport in porcine brain capillaries; assay type: cell-based; settings: confocal microscopy, result in words
Summary of the method: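 Porcine brain capillaries incubated with test compound and the fluorescent P-gp substrate NBD-CSA. Transport into the capillary lumen imaged by confocal microscopy (transmitted light, fluorescence, overlay) and quantified by fluorospectrometry. Negative-control capillaries stained with NBD-CSA only, same time course.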

[2] = test system: Tg(fli1:EGFP) zebrafish embryos; experiment: Zebrafish embryo in vivo angiogenesis assay
[3] = target: P-gp (Homo sapiens, UniProt P08183); experiment: Calcein-AM assay by flow cytometry in CEM/ADR5000 cells; settings: CCRF-CEM and CEM/ADR5000 cells, result in words
Sequence of P-gp (P08183 whole entry): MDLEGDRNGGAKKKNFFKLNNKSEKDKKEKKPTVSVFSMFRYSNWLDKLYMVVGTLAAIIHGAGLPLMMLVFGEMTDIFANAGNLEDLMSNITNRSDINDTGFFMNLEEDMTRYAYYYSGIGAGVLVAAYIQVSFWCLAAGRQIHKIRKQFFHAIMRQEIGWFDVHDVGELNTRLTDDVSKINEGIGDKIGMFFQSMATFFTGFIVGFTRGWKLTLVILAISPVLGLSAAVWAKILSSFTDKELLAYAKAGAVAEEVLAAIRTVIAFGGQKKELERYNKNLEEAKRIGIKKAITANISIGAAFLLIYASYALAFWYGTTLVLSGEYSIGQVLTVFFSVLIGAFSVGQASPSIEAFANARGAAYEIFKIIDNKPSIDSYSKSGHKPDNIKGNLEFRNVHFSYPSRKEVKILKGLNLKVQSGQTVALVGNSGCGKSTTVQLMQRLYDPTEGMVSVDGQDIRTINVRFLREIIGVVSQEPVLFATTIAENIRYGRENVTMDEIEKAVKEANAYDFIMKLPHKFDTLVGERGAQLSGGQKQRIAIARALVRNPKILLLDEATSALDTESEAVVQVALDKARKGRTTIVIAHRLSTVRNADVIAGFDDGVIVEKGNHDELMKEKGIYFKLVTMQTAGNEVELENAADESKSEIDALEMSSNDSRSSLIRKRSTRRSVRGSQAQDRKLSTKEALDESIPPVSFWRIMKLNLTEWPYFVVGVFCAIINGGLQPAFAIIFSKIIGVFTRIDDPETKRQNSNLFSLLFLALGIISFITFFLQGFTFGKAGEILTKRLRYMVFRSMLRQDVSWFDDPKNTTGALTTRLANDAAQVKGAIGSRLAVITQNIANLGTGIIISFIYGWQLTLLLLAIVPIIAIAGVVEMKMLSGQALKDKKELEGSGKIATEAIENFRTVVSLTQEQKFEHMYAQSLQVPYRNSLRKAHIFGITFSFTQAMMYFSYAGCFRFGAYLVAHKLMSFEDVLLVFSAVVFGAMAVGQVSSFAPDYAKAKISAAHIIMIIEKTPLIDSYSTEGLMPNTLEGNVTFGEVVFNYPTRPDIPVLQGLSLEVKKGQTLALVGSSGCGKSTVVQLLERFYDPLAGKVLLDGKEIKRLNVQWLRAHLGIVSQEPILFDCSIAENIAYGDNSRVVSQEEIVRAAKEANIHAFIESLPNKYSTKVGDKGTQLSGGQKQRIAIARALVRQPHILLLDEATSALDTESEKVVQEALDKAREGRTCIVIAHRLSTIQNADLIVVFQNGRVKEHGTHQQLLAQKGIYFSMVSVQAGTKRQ

Sequence of P-gp expressed in porcine capillaries (K7GMM7 1-1248): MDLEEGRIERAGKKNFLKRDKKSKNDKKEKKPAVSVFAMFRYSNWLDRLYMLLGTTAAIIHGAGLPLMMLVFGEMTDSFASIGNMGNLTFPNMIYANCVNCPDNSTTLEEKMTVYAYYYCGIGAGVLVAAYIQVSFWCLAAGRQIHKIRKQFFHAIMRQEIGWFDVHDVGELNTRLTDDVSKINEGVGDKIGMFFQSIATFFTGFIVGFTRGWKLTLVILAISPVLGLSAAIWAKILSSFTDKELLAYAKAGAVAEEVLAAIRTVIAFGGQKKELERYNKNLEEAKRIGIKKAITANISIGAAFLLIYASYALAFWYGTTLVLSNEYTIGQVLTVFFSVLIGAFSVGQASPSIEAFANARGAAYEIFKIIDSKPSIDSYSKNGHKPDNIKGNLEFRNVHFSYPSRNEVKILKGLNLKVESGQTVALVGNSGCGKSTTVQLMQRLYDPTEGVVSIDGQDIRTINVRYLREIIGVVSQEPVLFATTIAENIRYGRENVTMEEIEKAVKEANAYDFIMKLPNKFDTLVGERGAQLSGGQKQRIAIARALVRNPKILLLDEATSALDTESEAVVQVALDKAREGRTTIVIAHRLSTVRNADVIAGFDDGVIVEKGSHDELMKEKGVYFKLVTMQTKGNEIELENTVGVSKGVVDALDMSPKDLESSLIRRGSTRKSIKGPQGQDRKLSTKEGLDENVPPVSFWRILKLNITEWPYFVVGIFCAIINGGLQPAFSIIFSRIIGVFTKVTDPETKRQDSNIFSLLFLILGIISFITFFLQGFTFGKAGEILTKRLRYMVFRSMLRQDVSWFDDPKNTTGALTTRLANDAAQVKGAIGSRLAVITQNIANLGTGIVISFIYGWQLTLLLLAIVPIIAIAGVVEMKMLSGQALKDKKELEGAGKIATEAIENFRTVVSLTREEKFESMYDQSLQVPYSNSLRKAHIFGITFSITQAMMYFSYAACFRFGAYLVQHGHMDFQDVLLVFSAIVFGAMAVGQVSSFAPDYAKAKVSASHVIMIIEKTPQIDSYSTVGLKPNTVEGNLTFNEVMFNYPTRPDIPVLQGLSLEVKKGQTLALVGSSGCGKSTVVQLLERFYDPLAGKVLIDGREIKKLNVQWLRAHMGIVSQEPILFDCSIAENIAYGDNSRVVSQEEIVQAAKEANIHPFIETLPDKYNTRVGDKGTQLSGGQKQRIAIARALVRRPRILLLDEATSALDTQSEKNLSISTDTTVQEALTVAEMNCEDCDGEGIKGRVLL

- Inhibition of luminal P-gp (NBD-CSA transport) [1]: inhibited
SMILES: C/C=C/C[C@@H](C)C(=O)[C@H]1C(=O)N[C@@H](C(C)C)C(=O)N(C)CC(=O)N(C)[C@@H](CC(C)C)C(=O)N[C@@H](C(C)C)C(=O)N(C)[C@@H](CC(C)C)C(=O)N[C@@H](C)C(=O)N[C@H](C)C(=O)N(C)[C@@H](CC(C)C)C(=O)N(C)[C@@H](CC(C)C)C(=O)N(C)[C@@H](C(C)C)C(=O)N1C [PSC-833]

SMILES: CC1=CO[C@@H]2O[C@@]3(C)CC[C@H]4[C@H](C)CC[C@@H]1[C@@]24OO3 [Compound 4, anhydrodihydroartemisinin]
- Dead = number of dead embryos up to 48 hpf ([2]; 50 μg/ml, N=10 embryos): 2
- Dead = number of dead embryos up to 48 hpf ([2]; 75 μg/ml, N=10 embryos): 5

SMILES: Cc1cc(C)c(/C=C2\C(=O)Nc3ccccc32)[nH]1 [SU5416]
- Formation of ISVs at 28 hpf ([2]; 10 μg/ml, 28 hpf, result in words): completely blocked formation of ISVs
- ISV sprouting at 48 hpf ([2]; 10 μg/ml, 48 hpf, compared to control embryos, result in words): sprouted only minimally
- Heart rate ([2]; 10 μg/ml, result in words): not affected
- Oedema ([2]; 10 μg/ml, result in words): rarely observed

SMILES: C[C@@H]1CC[C@H]2[C@@H](C)C(=O)O[C@@H]3O[C@@]4(C)CC[C@@H]1[C@]32OO4 [Compound 1, artemisinin]
- P-gp inhibition (calcein accumulation) [3]: do not act as P-gp inhibitors

SMILES: C[C@H]1[C@H](OC(=O)CCC(=O)O)O[C@@H]2O[C@@]3(C)CC[C@H]4[C@H](C)CC[C@@H]1[C@@]24OO3 [Artesunate, artesunate]
- P-gp inhibition (calcein accumulation) [3]: do not act as P-gp inhibitors
- Dead = number of dead embryos up to 48 hpf ([2]; 25 μg/ml, N=20 embryos): 1
- Dead = number of dead embryos up to 48 hpf ([2]; 50 μg/ml, N=20 embryos): 1
- Dead = number of dead embryos up to 48 hpf ([2]; 100 μg/ml, N=20 embryos): 1
- Dead = number of dead embryos up to 48 hpf ([2]; 200 μg/ml, N=10 embryos): 1
- Anti-angiogenic effect ([2]; overall assessment over the dose range, result in words): dose-dependent anti-angiogenic effects
